Screens: PubChem BioAssay, several laboratories
Many of the other results were omitted from the sample, so hits are more common in it than they were.
TLR4-MyD88 BLA = inhibitors of TLR4-MyD88 association in cells, primary screen, cell-based, HeLa CL3-4, BLA complementation, FRET ratio; Toll-like receptor 4 (Homo sapiens) + Myeloid differentiation primary response protein …; HeLa CL3-4 TLR4/MyD88 BLA complementation; inhibition, % at 8.4 µM; 200,000 tested, 0.18% active; in the data active = inhibition above about 25%;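 also: 0% = vehicle and 100% = reference inhibitor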
UPR XBP1 act = activators of adaptive XBP1 UPR arm, primary screen, cell-based, CHO-XBP1 luciferase reporter, luminescence, uHTS. 330,000 tested, 0.33% active. activation, % at 20 µM. IRE1-XBP1 UPR activation; percent of tunicamycin response, DMSO as zero;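 active = versus positive control, 20 µM dose yields 30% or more activation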;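 also: 100% = tunicamycin at 10 µg/mL and 0% = DMSO only wells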
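Material – CHO cell line with stable XBP1 luciferase reporter · Buffer or medium – F12 plus 10% FBS · Compound – single point, 20 µM final compound, 1% DMSO · Schedule – 16-18 h cell attachment at 37 °C, then 6 h compound exposure · Signal – Steady-Glo luminescence read · Benchmarks – high control tunicamycin 10 µg/mL final, low control DMSO vehicle only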
CHOP UPR activ = activators of apoptotic CHOP UPR arm, primary screen, cell-based, CHO-CHOP luciferase reporter, luminescence, uHTS; UPR activation; percent of tunicamycin response over DMSO baseline; activation, % at 10 µM; 330,000 tested, 0.34% active;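 active = at 10 µM dose, activation of 40% or more, normalized to positive control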;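 also: 100% = tunicamycin at 10 µg/mL and 0% = DMSO alone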
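Assay system: CHO-CHOP cells, stable luciferase reporter of PERK-eIF2a-CHOP signalling / Buffer or medium: F12 plus 10% serum / Compound dosing: one dose, 10 µM in 0.5% DMSO / Times: 6 h compound treatment, 37 °C / Technique: luciferase luminescence / Read-out: % reporter activation, DMSO baseline versus tunicamycin full activation / Benchmarks: tunicamycin and DMSO controls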
CHOP inh = inhibitors of CHOP promoter induction, primary screen, cell-based, unfolded protein response, luciferase reporter; CHO-K1 CHOP-promoter luciferase, tunicamycin-induced, 15-18 h; inhibition, % at 10 µM; 220,000 tested, 3.8% active;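 active = compounds that reduced the stress-induced luciferase reporter signal by more than about 70% of percent inhibition, limit read from the data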;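 also: 0% = tunicamycin plus vehicle and 100% = wells without tunicamycin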
NOD2-RIPK2 inh = NOD2-RIPK2 binding disruptors in cells, primary screen, fluorescence, CHO cells, BLA complementation. Receptor-interacting serine/threonine-protein kinase 2 (Homo sapiens), O43353. CCF4 ratio. inhibition, % at 4.98 µM. 360,000 tested, 0.38% active. AID 624267, 2012; in the data active = inhibition above about 21%;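 also: 0% = vehicle only and 100% = reference blocker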
Target sequence (O43353 whole entry, looked up): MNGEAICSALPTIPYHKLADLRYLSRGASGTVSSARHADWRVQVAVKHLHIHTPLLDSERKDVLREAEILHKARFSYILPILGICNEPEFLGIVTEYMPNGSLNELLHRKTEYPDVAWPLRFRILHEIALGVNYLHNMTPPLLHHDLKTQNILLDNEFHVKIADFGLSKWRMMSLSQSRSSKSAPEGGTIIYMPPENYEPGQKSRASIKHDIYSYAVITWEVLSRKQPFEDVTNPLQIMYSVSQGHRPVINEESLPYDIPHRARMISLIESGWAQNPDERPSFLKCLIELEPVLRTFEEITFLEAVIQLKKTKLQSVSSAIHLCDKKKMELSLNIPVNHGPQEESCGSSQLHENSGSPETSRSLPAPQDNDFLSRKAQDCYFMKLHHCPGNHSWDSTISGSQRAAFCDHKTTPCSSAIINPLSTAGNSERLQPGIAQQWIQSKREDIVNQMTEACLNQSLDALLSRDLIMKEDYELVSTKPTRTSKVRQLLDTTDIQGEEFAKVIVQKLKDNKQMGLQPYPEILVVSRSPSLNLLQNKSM
TLR9-MyD88 inh = inhibitors of TLR9-MyD88 association in cells, primary screen, cell-based, CHO, BLA complementation, fluorescence | CCF4 FRET ratio | inhibition, % at 4.98 µM | 340,000 tested, 0.21% active | AID 504734, 2011;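 active = inhibition above the mean over all tested compounds plus 3 SD, cut at about 21% in these data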;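 also: 0% = DMSO only wells and 100% = clavulanate BLA inhibitor control wells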
Starred values were filed as active, the others as inactive; · = not tested or not shown.

SMILES	TLR4-MyD88 BLA	UPR XBP1 act	CHOP UPR activ	CHOP inh	NOD2-RIPK2 inh	TLR9-MyD88 inh
CCOC(=O)C(C)On1c(-c2ccc(Cl)cc2)nc2ccc([N+](=O)[O-])cc21 (stereo not given)	16	4	3	72*	-8	-7
CC(C)(C)c1ccc(C(=O)OCC(=O)Nc2sc3c(c2C#N)CCC3)cc1	7	-3	0	90*	1	-2
c1ccc2c(-c3ccc4nncn4c3)cncc2c1	·	·	·	·	-3	·
CCOC(=O)c1c(N)nn(C(=O)c2ccccc2F)c1-c1ccc(OC)cc1	-7	-1	1	21	-3	4
Cc1cc(C(=O)Nc2ccc3c(c2)OCO3)cs1	-2	-2	3	-61	4	-3
CNc1ccc(/C=C2\COc3ccccc3C2=O)cc1[N+](=O)[O-]	3	4	4	-56	-9	6
CCSc1nnc(NC(=O)C2CCN(S(=O)(=O)c3c(C)c(C)cc(C)c3C)CC2)s1	-11	-1	3	78*	·	·
CCOC(=O)c1ccc(NC(=O)c2cccc(S(=O)(=O)N3c4ccccc4CC3C)c2)s1 (stereo not given)	-1	10	13	71*	-2	3
CN1CCC(C)(C(=O)Nc2cccc(Oc3ccccc3)c2)C1 (stereo not given)	·	·	·	·	-10	·
CCOc1ccccc1N/C=C/C(=O)C(C)(C)C	0	0	0	74*	3	-23
Cc1ccc2nc(NC(=O)CCCC(=O)O)sc2c1	-6	-5	-7	82*	-11	6
N#CC1C=Cc2c(ccc3ccccc23)N1C(=O)c1ccccc1 (stereo not given)	·	·	·	·	2	3
C=CCn1c(=NC(=O)c2ccco2)sc2cc(C(=O)OCC)ccc21	-32	0	3	84*	-2	-1
O=C(Nc1ccc(Cl)cn1)c1ccc(COCC(F)(F)C(F)F)o1	2	3	0	96*	-3	3
CCCOc1ccc(NC(=O)CC2C(=O)N(CC)C(=S)N2CCNC(C)=O)cc1 (stereo not given)	-8	-1	8	22	-7	9
CCN(CC)C(=O)N1c2ccccc2CC(N(CC)CC)c2ccccc21 (stereo not given)	-1	-3	0	85*	5	0
Cc1cnc(C(=O)OCC(=O)NC(=O)NC(C)C)cn1	-13	0	-1	77*	1	-10
CC(C)C[C@H](NC(=O)c1nc[nH]c1C(=O)N1CCc2ccccc2C1)C(=O)OCc1ccccc1	·	-5	-1	92*	-2	2
Cc1ccc(NC(=O)Cn2c(=O)oc3cc(S(=O)(=O)N4CCC(C)CC4)ccc32)cc1C	-6	-4	1	74*	-7	-7
O=C1CN(c2nc(-c3ccccc3)c3ccccc3n2)c2ccccc2N1	5	0	2	77*	6	-6
Cc1[nH]c2ccccc2c1CN1CCc2ccccc2C1	-7	-3	9	91*	0	4
Cc1noc(C)c1C(=O)Nc1cc(S(=O)(=O)N2CCCCC2)ccc1N(C)C	·	2	0	·	-6	-6
Oc1ccccc1N=Nc1ccccc1O	-5	·	·	73*	10	2
CC(=O)Nc1cccc(NC(=O)c2cc(-c3cccnc3)nc3ccc(Br)cc23)c1	6	-2	4	-3	-8	2
OC(CCCN1CCCCC1)(c1ccccc1)c1ccc(C(F)(F)F)cc1 (stereo not given)	·	·	·	·	-6	-4
SMILES	TLR4-MyD88 BLA	UPR XBP1 act	CHOP UPR activ	CHOP inh	NOD2-RIPK2 inh	TLR9-MyD88 inh
CC(=O)NC1CC2CCCC(C1)N2C(=O)Nc1cccc(Cl)c1 (stereo not given)	·	·	·	·	6	5
Cc1ccc(C(=O)CSc2nc3ccccc3c(=O)[nH]2)cc1	-7	0	-2	-2	3	3
COc1cc(S(=O)(=O)N2CCN(C(=O)c3cccs3)CC2)ccc1NC(C)=O	·	·	·	·	1	-6
CCNc1nc(NCC)nc(-n2nc(C)cc2C)n1	3	6	11	-133	1	-9
CCCCCCN1CCN(C2CN(CCCC)S(=O)(=O)C2)CC1 (stereo not given)	·	·	·	·	0	·
Cc1cc(NC(=O)CS(=O)(=O)c2cn(Cc3cccc(Cl)c3)c3ccccc23)no1	·	·	·	·	-9	·
COc1ccc(S(=O)(=O)N2CC=C(c3ccccc3)CC2)cc1OC	·	·	·	·	1	0
COc1ccc(OCc2cccc(C(=O)NN)c2)cc1	-10	-8	-8	72*	-7	-9
O=c1[nH]c2cc3c(cc2cc1C(c1nnnn1C1CCCC1)N1CCCc2ccccc21)OCCO3 (stereo not given)	·	·	·	·	4	-6
COc1ccccc1CCNCc1ccc(OC)c(OCc2ccccc2)c1	-7	0	2	82*	1	-8
C/C(=N\N=C(c1ccccc1)c1ccccc1)c1cccs1	11	-2	3	33	-7	-6
S=C(NNc1ccnc2cc(Cl)ccc12)Nc1ccc(Cl)cc1Cl	·	9	7	96*	-3	0
CCCCCN(C(=O)CCC(=O)OCC(=O)NCCc1ccccc1)c1c(N)n(CCCC)c(=O)[nH]c1=O	·	·	·	·	-5	7
CC1=NC(C)(C)CC2CCC(O)C12 (stereo not given)	·	·	·	·	8	4
